Compound activity (PubChem BioAssay)
LMPTP block: blocks human LMPTP phosphatase; P24666; recombinant LMPTP-A, OMFP fluorogenic substrate, fluorescence intensity; inhibition, % at 20 µM; 360,000 tested, 0.22% active; AID 651560;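 active = compounds that cut the enzyme signal by at least half of the control window in the single-dose screen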;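 note: plate controls were DMSO wells with enzyme plus substrate for no effect and substrate without enzyme for full effect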
Target sequence (P24666 whole entry, looked up): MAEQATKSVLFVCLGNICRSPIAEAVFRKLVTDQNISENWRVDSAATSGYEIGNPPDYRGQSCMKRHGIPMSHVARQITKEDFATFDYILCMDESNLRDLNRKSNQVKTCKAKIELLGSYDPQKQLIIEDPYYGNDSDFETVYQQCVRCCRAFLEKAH
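Assay system: LMPTP-A phosphatase enzyme | Input: 0.625 nM enzyme | Also added: Fluorogenic phosphatase substrate OMFP at 400 µM final | Compound dosing: One test concentration per compound, 20 µM, with 3% DMSO overall | Schedule: 50 min enzyme reaction at room temperature, protected from light | Signal: Fluorescence intensity | Benchmarks: no-enzyme and uninhibited controls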
STEP block: STEP (human) phosphatase inhibition; P54829; recombinant STEP, OMFP fluorogenic substrate, fluorescence; inhibition, % at 20 µM; 360,000 tested, 0.25% active; AID 588621;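 active = inhibition at 20 µM, scaled per plate between control wells, above about 37%, limit read from the data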;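 note: 0% = DMSO with enzyme and substrate and 100% = substrate only without enzyme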
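Assay system: isolated STEP enzyme / Timing: 20 min at room temperature, dark / Doses: 20 µM, 1% DMSO / Technique: fluorescence intensity, excitation 480 nm, emission 540 nm / Reagent: fluorogenic phosphatase substrate OMFP at 25 µM final / Measure: percent inhibition scaled to no-enzyme and uninhibited-enzyme controls, plate-pattern corrected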
Scp1 inh: inhibitors of human Scp-1 phosphatase | Q9GZU7 | Recombinant Scp1, phosphopeptide, malachite green phosphate absorbance | inhibition, % at 20 µM | 340,000 tested, 0.88% active;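 active = inhibition above about 50% at 20 µM, limit read from the data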;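 note: plate controls were DMSO wells with enzyme for no effect and wells lacking enzyme for full effect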
Target sequence (Q9GZU7 76-261 limits assumed): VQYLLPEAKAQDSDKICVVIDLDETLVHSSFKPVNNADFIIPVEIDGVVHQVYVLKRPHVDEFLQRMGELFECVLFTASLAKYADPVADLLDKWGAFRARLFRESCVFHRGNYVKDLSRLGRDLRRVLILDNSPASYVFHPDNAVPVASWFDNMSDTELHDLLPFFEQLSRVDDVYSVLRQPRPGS
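Test system: SCP-1 phosphatase catalytic domain, residues 76-261 | Compound dosing: One concentration, 20 µM, with 1.0% DMSO | Schedule: 45 min room-temperature reaction, 5 min colour, 30 min stabiliser | Detection: Absorbance at 630 nm | Read-out basis: % inhibition of SCP-1 phosphate liberation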
PP1 inh: counter-screen for PP5 inhibitors: inhibitors of human PP1-alpha | P62136 | inhibition, % at 6.7 µM | purified PP1alpha, OMFP fluorescence | 320,000 tested, 0.9% active;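 active = inhibition above the mean inhibition of all tested compounds plus 3 SD, computed separately for each screening campaign, cut at about 15% in these data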
PP5 primary: PP5 (human) phosphatase inhibition; P53041; purified PP5c, OMFP substrate fluorescence; inhibition, % at 6.7 µM; 320,000 tested, 0.18% active;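 active = inhibition above the campaign's mean inhibition across all tested compounds plus 3 SD, cut at about 9.5% in these data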;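 note: 0% = DMSO only and 100% = 100 µM cantharidin control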
* = called active by the depositor; · = no result shown. An excerpt weighted towards active compounds, which were near 1.9% of everything screened.

SMILES	LMPTP block	STEP block	Scp1 inh	PP1 inh	PP5 primary
COC1=CC(=O)C(O)=C(CCCCCCC/C=C/CCCCCCCC2=C(O)C(=O)C=C(OC)C2=O)C1=O	69*	10	88*	10	3
CC(=O)Nc1cccc(NC(=O)c2cc(-c3cccnc3)nc3ccc(Br)cc23)c1	1	21	29	1	2
Cc1ccc(-c2csc(C3C(N)=NC(S)=C(C#N)C34CCCCC4)n2)cc1 (stereo not drawn)	-2	4	-2	17*	4
COc1ccc(/C=C2/SC(=O)N(CCC(=O)Nc3ccc(C)cc3)C2=O)cc1OC	·	·	·	-4	3
C[n+]1ccccc1/C=C/c1cc(Br)ccc1O	1	1	-10	4	1
Cc1cn(C2CCCCO2)c(=O)nc1NO (stereo not drawn)	0	-4	4	·	·
C=CCn1c(COc2ccccc2-c2ccccc2)nnc1SCC(=O)NC(=O)NCc1ccco1	2	1	1	16*	5
COc1cc(/C=N/NC(=O)c2cc(-c3ccccc3)nc3ccccc23)cc(OC)c1O	3	1	-5	0	3
CN=c1scc(-c2ccccc2F)n1/N=C/c1ccc[nH]1	2	-4	3	7	2
COc1ccccc1CNc1nc(NCc2cnc(C)cn2)c2sccc2n1	80*	0	·	·	·
Cn1c(SCC(=O)NCc2ccco2)nnc1-c1ccccc1	0	1	-3	-5	0
O=C(CSc1ncnc2nc[nH]c12)c1ccccc1	-1	0	0	-2	4
COc1ccc(C(=O)NNC(=O)c2ccc3ccccc3c2O)cc1	-2	6	21	1	2
Cc1ccc(S(=O)(=O)CCC(=O)NCc2ccccc2)cc1	-3	-1	-10	-4	-2
COc1ccc(/C(C)=N/NC(=O)c2nnn(-c3nonc3N)c2-c2ccccc2)cc1	52*	29	14	-2	-1
Cc1c2ccncc2cc2c1[nH]c1ccccc12	55*	3	-8	·	·
O=C(O)CSc1cc(C(=O)c2ccccc2O)cn2c(=O)c3c4c(sc3nc12)CCCC4	34	96*	66*	·	·
Cc1nn(C)c(C)c1CNC(=O)c1nn2c(c1Cl)NC(c1cccs1)CC2C(F)(F)F (stereo not drawn)	-1	2	-8	3	2
COc1cccc(-n2c(SCc3cc(=O)oc4cc(O)c(O)cc34)nc3ccccc3c2=O)c1	52*	12	32	12	3
O=C(NCCN1CCN(c2cccc(Cl)c2)CC1)c1ccc(CSc2nc3ccncc3[nH]2)cc1	83*	1	-1	6	3
Cc1ccc(OCC(=O)c2c(N)n(C)c(=O)n(C)c2=O)c([N+](=O)[O-])n1	2	4	66*	-3	4
CC(C)n1nnc(-c2ccc(OCc3ccccc3F)cc2)n1	2	1	58*	0	0
CC(C)COC(=O)N1CC(O)CC1C(=O)Nc1ccc2c(c1)OCO2 (stereo not drawn)	-1	-2	5	-8	1
CC(C(=O)O)N1C(=O)/C(=C/C=C/c2ccco2)SC1=S (stereo not drawn)	78*	99*	79*	11	2
OC(c1cc(Cl)cc(Cl)c1)c1ncc(-c2ccccc2F)[nH]1 (stereo not drawn)	2	1	·	·	·
SMILES	LMPTP block	STEP block	Scp1 inh	PP1 inh	PP5 primary
COc1ccccc1N1CCN(S(=O)(=O)c2ccc(-n3cnnn3)cc2)CC1	-1	-2	-7	1	4
Cc1nnsc1-c1c(C(=O)Oc2ccccc2)c(C)nn1-c1ccccc1	2	-1	-30	0	3
COCCN(CCOC)S(=O)(=O)c1ccc(C(=O)Nc2nnc(C3CC3)o2)cc1	0	2	-8	1	2
C[C@@H]1CN([C@@H](C)CO)C(=O)CCCn2nncc2CO[C@H]1CN(C)S(=O)(=O)c1cccc(F)c1	0	0	·	·	·
Cc1c(N=Nc2c(-c3ccc([N+](=O)[O-])cc3)[nH]n(C(N)=S)c2=O)cccc1[N+](=O)[O-]	71*	82*	93*	·	·
COc1cccc(C(=O)Nc2ccc3c(C)cc(=O)oc3c2)c1	0	4	16	·	·
O=C(Nc1ccc(Cl)cc1)N1CCC(c2nc(-c3ccc(F)cc3)no2)CC1	4	-2	-6	-5	6
COc1ccc(Nc2ccnc3ccccc23)cc1	56*	1	-1	1	-2
O=C1N=c2ccccc2=C1c1sc(Nc2ccc(O)cc2)nc1O	76*	42*	80*	·	·
O=C(O)c1cc(N=Nc2c(O)ccc3ccccc23)cc(C(=O)O)c1	13	12	13	·	·
CCc1nnc(NC(=O)C2Cc3ccccc3CN2S(=O)(=O)c2c(C)c(C)cc(C)c2C)s1 (stereo not drawn)	2	-2	-4	17*	4
COc1cc(C2C(C(=O)c3ccco3)=C(O)C(=O)N2CCc2ccccc2)ccc1O (stereo not drawn)	4	3	-10	15*	2
C[n+]1c(/C=C/c2ccc3c(c2)OCO3)ccc2ccccc21	0	-1	105*	-2	-2
COc1cc(N(C)C)ccc1C=c1c2ccccc2n2c1cc(-c1ccccc1)[n+]2C	90*	22	5	·	·
N=c1sccn1CC(=O)Nc1cc(S(=O)(=O)N2CCCC2)ccc1Cl	3	-4	12	-4	2
CCCCOc1cccc(C(=O)O)c1	-2	-3	-8	1	2
N#Cc1ccccc1OCC(=O)OCC(=O)N1CCCC1	-1	-4	-8	·	·
CC(=O)C1CCC2C3CC=C4CC(SC(=N)N)CCC4(C)C3CCC12C (stereo not drawn)	63*	5	17	·	·
O=C(CN1CCN(S(=O)(=O)c2ccc(Cl)cc2)CC1)c1ccc(O)c(O)c1	59*	2	7	0	4
COCCn1c(C)cc(C2=NNC(=Nc3ccccc3F)SC2)c1C	1	-2	-11	12	1
CC(=O)Nc1ccc(N=Cc2c(O)c(C(=O)Nc3ccccc3)cc3ccccc23)cc1	·	·	-8	-3	2
O=C(CNC(=O)c1ccc(Br)cc1)N=Nc1c(O)[nH]c2ccc([N+](=O)[O-])cc12	-1	3	1	0	0
CCCc1ccc(-c2cc(C(=O)N/N=C/c3ccc([N+](=O)[O-])o3)c3ccccc3n2)cc1	0	-6	3	17*	0
Cc1ccc(Nc2cc(C)c3ccc(O)cc3n2)cc1C	0	0	0	17*	4
CCOCCCn1c(SCC(=O)NCc2ccco2)nc2c(sc3ccccc32)c1=O	1	-2	-5	12	1
